Assay results as given in ChEMBL document CHEMBL4364311, “Variations on a scaffold - Novel GABAA receptor modulators” (Eur J Med Chem, 2019).
One block for each molecule: values may come before it. Active and inactive are the calls of the source. The rule behind the calls is not given here.

Tests used:
[1] = Solubility of the compound in DMSO; type: physicochemical
[2] = biological target: T1, Gamma-aminobutyric acid receptor subunit alpha-1/beta-3 (Rattus norvegicus) (UniProt P62813+P63079); test: (§1) Positive allosteric modulator activity at rat alpha1beta3 GABA-A receptor expressed in Xenopus laevis oocytes assessed as increase in GABA-induced chloride current at 10 uM co-applied with GABA at concentration of EC3-5 at -60 mV holding potential by two-microelectrode voltage clamp method relative to control; type: cell-based
How it was run: (§2)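 α1 and β3 RNA mixed 1:1 (final 56 ng/μl); collagenase-defolliculated stage 5–6 Xenopus oocytes injected with 2.8 ng mRNA, kept 2–3 days at 18 °C. Two-electrode clamp at −60 mV, room temperature, electrodes 1–3 MΩ with 2 M KCl, NDE perfusion 6 mL/min. GABA titrated to 3–5% of maximal current, co-applied with compound (0.1% DMSO final) until peak response.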

[3] = Solubility of the compound at 30 uM in NDE medium containing 0.1% DMSO; type: physicochemical
[4] = biological target: T1, Gamma-aminobutyric acid receptor subunit alpha-1/beta-3 (Rattus norvegicus); test: as §1, with “30” for “10”; type: cell-based; how it was run: as §2
[5] = biological target: T1, Gamma-aminobutyric acid receptor subunit alpha-1/beta-3 (Rattus norvegicus); test: as §1, with “1 to 30” for “10”; type: cell-based; how it was run: as §2
[6] = Solubility of the compound in MeOH; type: physicochemical

Compound: Cc1ccc(-n2nc3c4cc(Cl)ccc4[nH]cc-3c2=O)cc1
Efficacy [2]: 372%

Compound: COc1ccc2[nH]cc3c(=O)n(-c4ccc(C)cc4)nc-3c2c1
Efficacy [2]: 719%

Compound: O=C(O)c1[nH]c2ccc(Cl)cc2c1/N=N/c1ccc(Br)cc1
solubility [1]: Soluble
solubility [3]: Soluble
Efficacy [4]: 3000%
Activity [5]: Active
solubility [6]: Soluble

Compound: Cc1ccc(/N=N/c2c(C(=O)O)[nH]c3ccc(Cl)cc23)cc1
solubility [1]: Soluble
Efficacy [2]: 707%
solubility [3]: Soluble
Efficacy [4]: 1800%
Activity [5]: Active
solubility [6]: Soluble

Compound: COc1ccc(-n2nc3c4cc(Cl)ccc4[nH]cc-3c2=O)cc1
Efficacy [2]: 1060%

Compound: COc1ccc(-n2nc3c4cc(OC)ccc4[nH]cc-3c2=O)cc1
Efficacy [2]: 1120%

Continued, values first:

solubility [1]: Soluble
Efficacy [2]: 167%
solubility [3]: Soluble
Efficacy [4]: 400%
Activity [5]: Active
solubility [6]: Soluble
Compound: COc1ccc2[nH]c(C(=O)O)c(/N=N/c3ccc(C)cc3)c2c1

solubility [1]: Soluble
solubility [3]: Soluble
Efficacy [4]: 200%
solubility [6]: Soluble
Compound: COc1ccc(/N=N/c2c(C(=O)O)[nH]c3ccccc23)cc1

Activity [4]: inactive
Compound: CCOC(=O)c1[nH]c2ccccc2c1/N=N/c1ccc(OC)cc1

solubility [1]: Soluble
Efficacy [2]: 196%
solubility [3]: Soluble
Efficacy [4]: 300%
solubility [6]: Soluble
Compound: COc1ccc(/N=N/c2c(C(=O)O)[nH]c3ccc(OC)cc23)cc1

Activity [4]: inactive
Compound: CCOC(=O)c1[nH]c2ccc(Cl)cc2c1/N=N/c1ccc(OC)cc1

solubility [1]: Soluble
Efficacy [2]: 919%
solubility [3]: Soluble
Efficacy [4]: 2000%
Activity [5]: Active
solubility [6]: Soluble
Compound: COc1ccc(/N=N/c2c(C(=O)O)[nH]c3ccc(Cl)cc23)cc1

solubility [1]: Soluble
solubility [3]: Soluble
Efficacy [4]: 830%
Activity [5]: Active
solubility [6]: Soluble
Compound: COc1ccc2[nH]c(C(=O)O)c(/N=N/c3ccc(Br)cc3)c2c1
